ChEMBL document CHEMBL4270642, “Boronic ester-linked macrocyclic lipopeptides as serine protease inhibitors targeting Escherichia coli type I signal peptidase” (Eur J Med Chem, 2018)
In brackets after ≈: the same amount, converted by molar mass.

How the values were obtained:
[1] = Hemolytic activity in human RBC at 100 uM after 45 mins by spectrophotometric method relative to control; assay type: ADME, cell-based, Erythrocyte; conditions: red blood cells (erythrocytes), read-out: Activity
Method in brief: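 Heparinized human blood; red cells washed three times in Tyrode buffer pH 7.4. Compound at 100 µM final with 1% DMSO and 50% RBC, shaken (250 rpm) 45 min at 37 °C. Cells pelleted (1000 × g, 10 min); supernatant haemoglobin at 540 nm. Percent lysis relative to buffer-only and 2% Triton X-100 controls.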

Signal peptidase I = Signal peptidase I (Escherichia coli K-12, UniProt P00803); assay: Inhibition of Escherichia coli type 1 signal peptidase lepB preincubated for 10 mins followed by Dabcyl-VGGTATAYGAFSRPGLE-(EDANS)-OH substrate addition measured after 2 hrs by FRET based assay
Sequence of Signal peptidase I (P00803 whole entry): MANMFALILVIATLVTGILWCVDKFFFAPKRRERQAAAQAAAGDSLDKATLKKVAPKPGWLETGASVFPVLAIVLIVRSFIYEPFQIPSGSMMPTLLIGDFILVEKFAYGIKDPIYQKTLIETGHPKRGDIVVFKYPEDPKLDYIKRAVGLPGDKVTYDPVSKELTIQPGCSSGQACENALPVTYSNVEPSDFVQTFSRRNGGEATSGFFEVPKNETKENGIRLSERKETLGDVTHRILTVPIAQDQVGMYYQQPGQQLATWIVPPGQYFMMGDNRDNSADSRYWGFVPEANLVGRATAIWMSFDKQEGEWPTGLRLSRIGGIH
Method in brief: (§1)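 EcLepB (about 50 nM estimated) preincubated 10 min with compound. Reaction started with Dabcyl/EDANS FRET peptide at 8 µM final (Km 20 µM). Fluorescence followed continuously at 535 nm, 22 °C, for 2 h. Cleavage rates plotted against inhibitor concentration; IC50 from non-linear regression of sigmoidal dose-response curves.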

Escherichia coli [2] = assay: Antibacterial activity against Escherichia coli ATCC 25922 after 16 to 20 hrs by broth microdilution method; assay type: functional
Method in brief: (§2)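 Broth microdilution in cation-adjusted Mueller-Hinton II per EUCAST/CLSI; two-fold compound series 64 down to 0.25 µg/mL final. Inoculum from fresh colonies (non-selective agar, 18-24 h, 35 ± 2 °C), adjusted to 0.5 McFarland, diluted to about 5 × 10^5 CFU/mL final. Static incubation 16-20 h at 35 ± 2 °C; MIC read visually as complete growth inhibition against medium-only wells.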

Escherichia coli [3] = assay: Antibacterial activity against tolC deficient Escherichia coli CH3130 after 16 to 20 hrs by broth microdilution method; assay type: functional; method in brief: as §2
Escherichia coli [4] = assay: Antibacterial activity against Escherichia coli D22 CGSG 5163 harboring Ips mutant after 16 to 20 hrs by broth microdilution method; assay type: functional
Method in brief: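 Broth microdilution in cation-adjusted Mueller-Hinton II broth, following EUCAST and CLSI guidelines. Two-fold series at final concentrations 64 down to 0.25 µg/mL, with medium-only and growth controls. Inoculum from fresh colonies (18-24 h, 35 °C ± 2 °C) adjusted to 0.5 McFarland, final ≈5 × 10^5 CFU/mL. Plates incubated unshaken 16-20 h at 35 °C ± 2 °C. MIC read visually as complete inhibition of growth.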

Pseudomonas aeruginosa [5] = assay: Antibacterial activity against Pseudomonas aeruginosa PAO1 after 16 to 20 hrs by broth microdilution method; assay type: functional; method in brief: as §2
Pseudomonas aeruginosa [6] = assay: Antibacterial activity against efflux defective Pseudomonas aeruginosa PAO750 after 16 to 20 hrs by broth microdilution method; assay type: functional; method in brief: as §2
Klebsiella pneumoniae = assay: Antibacterial activity against Klebsiella pneumoniae ATCC 13883 after 16 to 20 hrs by broth microdilution method; assay type: functional; method in brief: as §2
HepG2 = assay: Cytotoxicity against human HepG2 cells after 72 hrs by FMSA; assay type: cell-based; conditions: HepG2, 72 h
Method in brief: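 HepG2 (ATCC) grown in EMEM with 10% FBS, pen/strep, 2 mM L-glutamine, used up to 20 passages. Seeded at 1000 cells/well, cultured overnight, then dosed acoustically from DMSO stocks. Eight two-fold dilutions in duplicate from top 64 or 32 µM; 72 h at 37 °C, 5% CO2. Fluorescein diacetate hydrolysis read at ex 485/em 530 nm; IC50 by non-linear regression.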

Acinetobacter baumannii = assay: Antibacterial activity against Acinetobacter baumannii ATCC 19606 after 16 to 20 hrs by broth microdilution method; assay type: functional; conditions: ATCC 19606 = CIP 70.34 = JCM 6841; method in brief: as §2
Staphylococcus aureus = assay: Antibacterial activity against Staphylococcus aureus ATCC 29213 after 16 to 20 hrs by broth microdilution method; assay type: functional; method in brief: as §2
[7] = target: Signal peptidase I (Escherichia coli K-12) (UniProt P00803); assay: Inhibition of Escherichia coli type 1 signal peptidase lepB assessed as residual activity at 10 uM preincubated for 10 mins followed by Dabcyl-VGGTATAYGAFSRPGLE-(EDANS)-OH substrate addition measured after 2 hrs by FRET based assay (reference value: 100%); method in brief: as §1
Sequence of Signal peptidase I (Escherichia coli K-12) (P00803 whole entry): as above

[8] = target: Signal peptidase I (Escherichia coli K-12) (UniProt P00803); assay: Inhibition of Escherichia coli type 1 signal peptidase lepB assessed as residual activity at 5 uM preincubated for 10 mins followed by Dabcyl-VGGTATAYGAFSRPGLE-(EDANS)-OH substrate addition measured after 2 hrs by FRET based assay (reference value: 100%); method in brief: as §1
[9] = target: Signal peptidase I (Escherichia coli K-12) (UniProt P00803); assay: Inhibition of Escherichia coli type 1 signal peptidase lepB assessed as residual activity at 2.5 uM preincubated for 10 mins followed by Dabcyl-VGGTATAYGAFSRPGLE-(EDANS)-OH substrate addition measured after 2 hrs by FRET based assay (reference value: 100%); method in brief: as §1
[10] = target: Signal peptidase I (Escherichia coli K-12) (UniProt P00803); assay: Inhibition of Escherichia coli type 1 signal peptidase lepB assessed as residual activity at 1.25 uM preincubated for 10 mins followed by Dabcyl-VGGTATAYGAFSRPGLE-(EDANS)-OH substrate addition measured after 2 hrs by FRET based assay (reference value: 100%); method in brief: as §1
[11] = target: Signal peptidase I (Escherichia coli K-12) (UniProt P00803); assay: Inhibition of Escherichia coli type 1 signal peptidase lepB assessed as residual activity at 0.625 uM preincubated for 10 mins followed by Dabcyl-VGGTATAYGAFSRPGLE-(EDANS)-OH substrate addition measured after 2 hrs by FRET based assay (reference value: 100%); method in brief: as §1
[12] = target: Signal peptidase I (Escherichia coli K-12) (UniProt P00803); assay: Inhibition of Escherichia coli type 1 signal peptidase lepB assessed as residual activity at 0.3125 uM preincubated for 10 mins followed by Dabcyl-VGGTATAYGAFSRPGLE-(EDANS)-OH substrate addition measured after 2 hrs by FRET based assay (reference value: 100%); method in brief: as §1
[13] = target: Signal peptidase I (Escherichia coli K-12) (UniProt P00803); assay: Inhibition of Escherichia coli type 1 signal peptidase lepB assessed as residual activity at 0.1563 uM preincubated for 10 mins followed by Dabcyl-VGGTATAYGAFSRPGLE-(EDANS)-OH substrate addition measured after 2 hrs by FRET based assay (reference value: 100%); method in brief: as §1
[14] = target: Signal peptidase I (Escherichia coli K-12) (UniProt P00803); assay: Inhibition of Escherichia coli type 1 signal peptidase lepB assessed as residual activity at 0.0781 uM preincubated for 10 mins followed by Dabcyl-VGGTATAYGAFSRPGLE-(EDANS)-OH substrate addition measured after 2 hrs by FRET based assay (reference value: 100%); method in brief: as §1
[15] = target: Signal peptidase I (Escherichia coli K-12) (UniProt P00803); assay: Inhibition of Escherichia coli type 1 signal peptidase lepB assessed as residual activity at 0.0391 uM preincubated for 10 mins followed by Dabcyl-VGGTATAYGAFSRPGLE-(EDANS)-OH substrate addition measured after 2 hrs by FRET based assay (reference value: 100%); method in brief: as §1
[16] = target: Signal peptidase I (Escherichia coli K-12) (UniProt P00803); assay: Inhibition of Escherichia coli type 1 signal peptidase lepB assessed as residual activity at 0.0195 uM preincubated for 10 mins followed by Dabcyl-VGGTATAYGAFSRPGLE-(EDANS)-OH substrate addition measured after 2 hrs by FRET based assay (reference value: 100%); method in brief: as §1
[17] = target: Signal peptidase I (Escherichia coli K-12) (UniProt P00803); assay: Inhibition of Escherichia coli type 1 signal peptidase lepB assessed as residual activity at 0.0098 uM preincubated for 10 mins followed by Dabcyl-VGGTATAYGAFSRPGLE-(EDANS)-OH substrate addition measured after 2 hrs by FRET based assay (reference value: 100%); method in brief: as §1
[18] = target: Signal peptidase I (Escherichia coli K-12) (UniProt P00803); assay: Inhibition of Escherichia coli type 1 signal peptidase lepB assessed as residual activity at 0.0049 uM preincubated for 10 mins followed by Dabcyl-VGGTATAYGAFSRPGLE-(EDANS)-OH substrate addition measured after 2 hrs by FRET based assay (reference value: 100%); method in brief: as §1
[19] = target: Signal peptidase I (Escherichia coli K-12) (UniProt P00803); assay: Inhibition of Escherichia coli type 1 signal peptidase lepB assessed as residual activity at 0.0024 uM preincubated for 10 mins followed by Dabcyl-VGGTATAYGAFSRPGLE-(EDANS)-OH substrate addition measured after 2 hrs by FRET based assay (reference value: 100%); method in brief: as §1
[20] = target: Signal peptidase I (Escherichia coli K-12) (UniProt P00803); assay: Inhibition of Escherichia coli type 1 signal peptidase lepB assessed as residual activity at 0.0012 uM preincubated for 10 mins followed by Dabcyl-VGGTATAYGAFSRPGLE-(EDANS)-OH substrate addition measured after 2 hrs by FRET based assay (reference value: 100%); method in brief: as §1
[21] = target: Signal peptidase I (Escherichia coli K-12) (UniProt P00803); assay: Inhibition of Escherichia coli type 1 signal peptidase lepB assessed as residual activity at 0.0006 uM preincubated for 10 mins followed by Dabcyl-VGGTATAYGAFSRPGLE-(EDANS)-OH substrate addition measured after 2 hrs by FRET based assay (reference value: 100%); method in brief: as §1

SMILES	hemolysis at 0.75 h, 100 µM [1] [%]	IC50 (Signal peptidase I) [nM]	MIC (Escherichia coli [2]) [µg/mL]	MIC (Escherichia coli [3]) [µg/mL]	MIC (Escherichia coli [4]) [µg/mL]	MIC (Pseudomonas aeruginosa [5]) [µg/mL]	MIC (Pseudomonas aeruginosa [6]) [µg/mL]	MIC (Klebsiella pneumoniae) [µg/mL]	IC50 (HepG2) [nM]	MIC (Acinetobacter baumannii) [µg/mL]	MIC (Staphylococcus aureus) [µg/mL]	Activity [7] [%]	Activity [8] [%]	Activity [9] [%]	Activity [10] [%]	Activity [11] [%]	Activity [12] [%]	Activity [13] [%]	Activity [14] [%]	Activity [15] [%]	further results
CCCCCCc1ccc(-c2ccc(C(=O)N[C@@H](Cc3cnc[nH]3)C(=O)N[C@H](C(=O)N[C@@H](C)C(=O)N[C@H]3Cc4cn(nn4)CCCN4C[C@@H]5OB(O[C@@H]5C4)[C@H](C)NC3=O)[C@@H](C)O)cc2)cc1	4.1	107	> 64	> 64	64 (≈ 70.5 µM)	> 64	> 64	> 64	5400	> 64	> 64	20.8	25	27.8	34.1	34.2	39.7	52	66.2	76.7	Activity [16]: 81%; Activity [17]: 91.4%; Activity [18]: 90.8%; Activity [19]: 94.7%; Activity [20]: 94%; Activity [21]: 94.5%
CCCCCCC#Cc1cncc(C(=O)N[C@@H](CCCN)C(=O)N[C@H](C(=O)N[C@@H](C)C(=O)N[C@H]2Cc3cn(nn3)CCO[C@@H]3C[C@@H]4OB(O[C@@H]4C3)[C@H](C)NC2=O)[C@@H](C)O)c1	0.01	41	> 64	64 (≈ 76.7 µM)	> 64	> 64	> 64	> 64	> 64000	> 64	32 (≈ 38.3 µM)	-1.2	2.3	8.2	7.9	13	13.4	10.6	26.8	53.7	Activity [16]: 75.2%; Activity [17]: 82.7%; Activity [18]: 91%; Activity [19]: 93.6%; Activity [20]: 106%
CCCCCCc1ccc(-c2nc3cc(C(=O)N[C@@H](CCCN)C(=O)N[C@H](C(=O)N[C@@H](C)C(=O)N[C@H]4Cc5cn(nn5)CCO[C@@H]5C[C@@H]6OB(O[C@@H]6C5)[C@H](C)NC4=O)[C@@H](C)O)ccc3[nH]2)cc1	0.5	29	> 64	16 (≈ 17.3 µM)	64 (≈ 69.1 µM)	> 64	64 (≈ 69.1 µM)	64 (≈ 69.1 µM)	24400	64 (≈ 69.1 µM)	4 (≈ 4.32 µM)	6.3	-0.1	2.8	5.4	8.6	6.8	7.2	16.5	40.6	Activity [16]: 63.2%; Activity [17]: 86.3%; Activity [18]: 88.3%; Activity [19]: 92.8%; Activity [20]: 100%
